Screening results deposited in PubChem by Johns Hopkins Ion Channel Center.
Rows were chosen to be rich in hits. Some 3.7% of all compounds tested hit in one or more screens of this group.
KCNQ1 block: inhibitors of human KCNQ1 channel, primary screen, cell-based, thallium flux, high-throughput; Potassium voltage-gated channel subfamily KQT member 1 (Homo sapiens), P51787; CHO-K1 KCNQ1, FluxOR thallium flux fluorescence; hits give high values; B-score at 10 µM; 310,000 tested, 1.3% active; AID 2642, 2010;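 active = compounds whose thallium flux B-score, printed positive for inhibition, exceeds three library SD while starting fluorescence stays within three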;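 note: channel opened by potassium depolarization with thallium stimulus after 20 min compound exposure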
KCNK3 inh: human KCNK3 channel inhibitors, primary screen, CHO cells, FluxOR thallium flux, B-score; Potassium channel subfamily K member 3 (Homo sapiens), O14649; FluxOR fluorescence; hits give low values; B-score at 10 µM; 340,000 tested, 0.84% active; AID 602410, 2012;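 active = B-score under library mean minus 4 SD, starting fluorescence ratio at most library mean plus 5 SD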;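 note: more negative B-score means stronger inhibition of thallium flux through KCNK3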
hERG protect: hERG rescue from dofetilide block, primary screen, cell-based, CHO-hERG, FluxOR thallium flux, dofetilide IC70; 310,000 tested, 0.51% active; dofetilide IC70 present; Voltage-gated inwardly rectifying potassium channel KCNH2 (Homo sapiens), Q12809; activation (rescue from dofetilide block), less the hit threshold, % at 10 µM;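 active = activation above the mean of controls blocked by dofetilide plus 5 SD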;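 note: thallium influx through hERG after potassium depolarization seen as dye fluorescence rise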
Target sequence (Q12809 whole entry, looked up): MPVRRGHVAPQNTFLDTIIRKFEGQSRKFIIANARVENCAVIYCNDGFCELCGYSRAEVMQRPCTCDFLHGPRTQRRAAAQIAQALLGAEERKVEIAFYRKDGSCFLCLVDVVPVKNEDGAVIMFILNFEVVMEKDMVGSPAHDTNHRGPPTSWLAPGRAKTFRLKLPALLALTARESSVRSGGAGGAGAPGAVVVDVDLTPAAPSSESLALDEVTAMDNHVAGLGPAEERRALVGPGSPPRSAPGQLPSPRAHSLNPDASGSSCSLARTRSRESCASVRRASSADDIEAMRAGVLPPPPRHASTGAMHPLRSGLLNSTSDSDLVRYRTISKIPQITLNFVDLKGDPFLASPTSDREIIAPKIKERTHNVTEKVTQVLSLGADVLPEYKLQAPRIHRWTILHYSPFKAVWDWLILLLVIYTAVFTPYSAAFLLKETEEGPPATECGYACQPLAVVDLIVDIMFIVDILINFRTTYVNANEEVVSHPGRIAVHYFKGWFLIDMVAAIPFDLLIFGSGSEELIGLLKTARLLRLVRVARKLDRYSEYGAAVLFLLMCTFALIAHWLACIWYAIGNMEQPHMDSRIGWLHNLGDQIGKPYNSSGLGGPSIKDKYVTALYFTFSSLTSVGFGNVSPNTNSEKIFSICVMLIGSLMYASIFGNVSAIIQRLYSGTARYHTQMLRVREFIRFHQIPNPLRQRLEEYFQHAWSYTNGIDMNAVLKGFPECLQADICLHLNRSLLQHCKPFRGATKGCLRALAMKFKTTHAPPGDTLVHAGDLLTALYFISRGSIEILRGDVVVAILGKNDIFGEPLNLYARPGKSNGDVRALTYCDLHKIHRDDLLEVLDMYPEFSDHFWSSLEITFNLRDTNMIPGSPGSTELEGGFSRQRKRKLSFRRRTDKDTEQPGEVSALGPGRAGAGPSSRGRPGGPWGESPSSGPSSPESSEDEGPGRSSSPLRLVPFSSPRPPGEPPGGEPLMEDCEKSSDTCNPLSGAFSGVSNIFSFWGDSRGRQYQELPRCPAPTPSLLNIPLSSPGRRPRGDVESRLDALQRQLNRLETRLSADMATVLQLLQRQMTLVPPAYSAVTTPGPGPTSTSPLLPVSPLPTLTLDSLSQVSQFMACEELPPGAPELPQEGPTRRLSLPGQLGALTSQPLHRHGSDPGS
KCNQ1 pot: potentiators or activators of KCNQ1 channel, primary screen, cell-based, thallium flux, high-throughput; Potassium voltage-gated channel subfamily KQT member 1 (Homo sapiens), P51787; CHO-K1 KCNQ1, thallium flux FluxOR fluorescence; hits give high values; B-score at 10 µM; 310,000 tested, 0.35% active; AID 2648, 2010;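 active = fluorescence ratio B-score, a plate-corrected score, at least three library SD, with initial intensity B-score within 5 SD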
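Doses: Single concentration per compound, DMSO matched to controls | Test system: KCNQ1-transfected CHO-K1 cells | Timing: 90 min dye loading and 20 min compound exposure, both at room temperature | Measured by: Kinetic FluxOR thallium fluorescence, 10-s 1-Hz baseline, 110-s post-stimulus read | Medium: Assay buffer with matched DMSO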
Kir21 block: inhibitors of mouse Kir2.1 inward-rectifier potassium channel | Inward rectifier potassium channel 2 (Mus musculus), P35561 | HEK293-Kir2.1, FluxOR thallium flux fluorescence; hits give low values | B-score at 10 µM | 310,000 tested, 0.85% active | AID 1672, 2009;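 active = fluorescence ratio B-score at or below minus 3 SD of library scores, with starting-brightness B-score within 2 SD, cut at about -4.2 in these data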;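 note: channel flux triggered by added potassium and thallium sulfate stimulus; B-score of peak minus minimum fluorescence over baseline after thallium stimulus; more negative B-score means stronger Kir2.1 block with less thallium influx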
KCNK9 block: KCNK9 potassium channel inhibitors, primary screen, HEK293 cells, thallium flux. Potassium channel subfamily K member 9 (Homo sapiens), Q9NPC2. B-score at 10 µM. FluxOR thallium flux fluorescence; hits give low values. AID 488922, 2010. 310,000 tested, 1.2% active;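 active = ratio B-score over 3 SD below the library mean, with starting fluorescence within 5 SD of its mean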;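 note: negative B-score means less thallium flux so channel inhibition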
KCNQ1 block val: KCNQ1 potassium channel inhibitors, confirmation, cell-based, Tl flux, duplicate. 1,600 tested, 93% active. shares compounds with KCNQ1 block. inhibition, % at 10 µM. KCNQ1 cell line, FluxOR thallium flux fluorescence. AID 588353, 2011;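 active = primary screen active, with duplicate mean exceeding buffer control mean plus 3 SD of buffer wells, cut at about 28% in these data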;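 note: 0% = buffer control ratio and 100% = XE991 inhibitor control ratio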
CHO Tl flux: thallium flux effects in parental CHO cells, counter-screen for KCNQ1 inhibitor project, cell-based, Tl flux; parental CHO-K1, FluxOR thallium flux fluorescence ratio; hits give low values; zero means no signal rise above baseline; fluorescence ratio (Tl flux) at 10 µM; 1,600 tested, 21% active; shares compounds with KCNQ1 block;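 active = mean of duplicate thallium-flux fluorescence ratios in parental host cells more than 5 SD below the buffer control mean, cut at about 0.38 in these data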;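 note: ratio is peak minus minimum fluorescence divided by baseline fluorescence; actives read low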
KCNQ1 APC inh: KCNQ1 channel inhibitors, confirmation, orthogonal assay, cell-based, automated electrophysiology; shares compounds with KCNQ1 block; KCNQ1-CHO cells, automated patch clamp current; calls only at 10 µM; 490 tested, 20% active; AID 624120, 2012;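 active = KCNQ1 current drop exceeding 3 SD of negative control wells, seen in both duplicate runs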;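 note: steady state current during a 2 s step from -80 to +40 mV; negative values mean current inhibition and positive values mean potentiation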
KCNQ2 inh: KCNQ2 channel inhibition, selectivity assay for KCNQ1 inhibitor project, cell-based; shares compounds with KCNQ1 block; KCNQ2 cells, FluxOR thallium flux fluorescence; inhibition, % at 10 µM; 1,600 tested, 71% active; AID 651746, 2012;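 active = mean percent inhibition of the KCNQ2 thallium signal more than 5 SD above the buffer-only control wells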;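 note: KCNQ2 expressed in CHO cells; 0% = buffer control wells and 100% = XE-991 inhibitor control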
KCNQ1-KCNE1 inh: KCNQ1/KCNE1 channel inhibition, selectivity assay for KCNQ1 inhibitor project, CHO-K1 cells, thallium flux, FluxOR. inhibition, % at 10 µM. shares compounds with KCNQ1 block. FluxOR thallium flux fluorescence. 1,600 tested, 77% active;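 active = mean percent inhibition of duplicate wells above the buffer-only control mean plus 3 SD of those controls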;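 note: 0% = buffer only wells and 100% = XE-991 inhibitor control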
KCNK9 block conf: KCNK9 potassium channel inhibitors, confirmation, HEK293 cells, thallium flux, duplicate; shares compounds with KCNK9 block; FluxOR thallium flux fluorescence; inhibition, % at 10 µM; 4,900 tested, 43% active; AID 492992, 2010;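 active = thallium signal inhibited by more than 5 SD of the compound-free buffer control wells, on both duplicate plates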;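 note: 0% = assay buffer control wells without compound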
Kir2-1 spec: mouse Kir2.1 channel inhibition, confirmation, selectivity assay for KCNK9 modulator project, cell-based, HEK293, thallium flux | shares compounds with KCNK9 block | Kir2.1 cells, FluxOR thallium flux fluorescence | inhibition, % at 10 µM | 4,900 tested, 4% active | AID 492993, 2010;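 active = thallium signal drop more than 5 SD beyond the mean of the no-compound control wells, seen in both duplicate plates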;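 note: signal is fluorescence rise after thallium addition divided by baseline fluorescence; plate controls were assay buffer only for no effect and full block by chlorpromazine control for full effect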
KCNK9 uninduced: thallium flux in non-induced HEK293 cells, confirmation, counter-screen for KCNK9 inhibitor project, cell-based, second counter screen, non-induced KCNK9-HEK293. shares compounds with KCNK9 block. FluxOR thallium flux. inhibition, % at 10 µM. 4,900 tested, 40% active;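 active = thallium signal drop beyond 5 SD of the untreated control mean, on both duplicate plates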;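 note: plate controls were buffer only IC0 wells for no effect and SID17386958 at its maximal inhibitory level for full effect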
Starred values were filed as active, the others as inactive; i = inactive; nt = no result given; + = active, no number.

SMILES	KCNQ1 block	KCNK3 inh	hERG protect	KCNQ1 pot	Kir21 block	KCNK9 block	KCNQ1 block val	CHO Tl flux	KCNQ1 APC inh	KCNQ2 inh	KCNQ1-KCNE1 inh	KCNK9 block conf	Kir2-1 spec	KCNK9 uninduced
Cc1ccc(-n2cccn2)c(CN2CCCC(C(=O)c3ccc4c(c3)OCO4)C2)c1 (stereo unspecified)	8*	i	-17.4	i	-0.05	i	65.5*	0.389	nt	111.7%*	80.5%*	i	i	i
CCOC(=O)c1nnn(-c2nonc2-n2cccc2)c1CN1CCC(C)CC1	6*	-9.12*	-13.5	i	-1.35	-9.3*	87.5*	0.394	nt	71.3%*	128.5%*	i	i	32.0%*
Cc1ccc(N2C(=O)c3ccccc3C2C(=O)c2ccc(C)c(C)c2O)cc1 (stereo unspecified)	7*	i	-6.0	i	1.89	i	90.5*	0.365*	nt	103.3%*	74.0%*	nt	nt	nt
CC(C)(C)c1ccc(-c2nc(NCc3cccnc3)c3ccccc3n2)cc1	15*	i	-2.4	i	1.46	-9.27*	152.5*	0.47	i	100.0%*	186.0%*	26.0%*	i	41.5%*
COC1CCCN(C(=O)c2cccc(OC3CCN(S(C)(=O)=O)CC3)c2)C1 (stereo unspecified)	i	i	-5.0	i	-0.62	i	nt	nt	nt	nt	nt	nt	nt	nt
CCN(CC(=O)Nc1ccccc1C(F)(F)F)C(=O)c1ccccc1Sc1ccccc1C#N	nt	i	nt	nt	nt	nt	nt	nt	nt	nt	nt	nt	nt	nt
CCC(Oc1ccccc1)C(=O)Nc1ccccc1N1CCCCC1 (stereo unspecified)	6*	i	-9.7	i	-0.15	-14.6*	121.0*	0.453	i	99.0%*	143.0%*	50.0%*	i	41.0%*
CCCCNC(=O)Nc1ccccc1CC	i	i	0.7	i	-0.17	i	nt	nt	nt	nt	nt	nt	nt	nt
O=Cc1ccc(-c2cccs2)s1	nt	i	nt	nt	nt	nt	nt	nt	nt	nt	nt	nt	nt	nt
CCCN(CC(=O)Nc1cc(Cl)cc(Cl)c1)CC(=O)Nc1ccc(F)c(F)c1F	6*	i	-9.5	i	2.47	-13.3*	132.0*	0.331*	nt	119.3%*	159.0%*	55.0%*	i	46.5%*
CCOC(=O)c1ccccc1NC(=O)C1CCN(c2ncnc3sc(C)c(C)c23)CC1	10*	-8.93*	-10.6	i	-0.02	i	89.0*	0.414	i	132.0%*	130.5%*	i	i	32.0%*
CC(=O)c1cc2c(cc1NC(=O)CN1CCC(Cc3ccccc3)CC1)OCO2	i	i	-10.9	i	1.71	i	nt	nt	nt	nt	nt	i	i	i
Cc1cc(C(=O)Nc2ccc(Cl)cc2)c(C)n1-c1ccccc1	13*	i	-7.2	i	-0.39	i	124.0*	0.387	i	115.0%*	98.0%*	i	i	i
COc1ccccc1N1CCN(C(C)C(=O)N2CC(C)OC(C)C2)CC1 (stereo unspecified)	i	i	-14.3	i	-1.14	i	nt	nt	nt	nt	nt	nt	nt	nt
C=CCSc1nnc(C)c(/C=C/Nc2ccc(Cl)cc2)n1	8*	i	-11.7	i	-1.05	-10.6*	73.0*	0.335*	nt	105.7%*	97.5%*	30.5%*	i	55.5%*
N#Cc1c(N2CCN(C(=O)c3ccccc3Cl)CC2)nc(-c2ccccc2)c2c1CCCC2	8*	i	-10.6	i	2.08	i	92.5*	0.342*	nt	102.3%*	117.0%*	i	i	i
CCc1ccccc1NCC(=O)Nc1ccc(Cl)c(C(F)(F)F)c1	8*	i	-10.7	i	0.22	i	50.0*	0.534	nt	61.7%*	i	i	i	39.5%*
O=C(Cc1cnc2ncnn2c1)N1CCc2c([nH]c3ccccc23)C1c1ccccn1 (stereo unspecified)	i	i	-6.6	i	-1.18	i	nt	nt	nt	nt	nt	nt	nt	nt
CN(C(=O)c1cccc(S(=O)(=O)N2CCOCC2)c1)c1c(N)n(Cc2ccccc2)c(=O)[nH]c1=O	nt	i	nt	nt	nt	nt	nt	nt	nt	nt	nt	nt	nt	nt
